According to ChEMBL document CHEMBL3997787, “New pyridazinone-4-carboxamides as new cannabinoid receptor type-2 inverse agonists: Synthesis, pharmacological data and molecular docking” (Eur J Med Chem, 2017):

What was measured:
Cannabinoid receptor 2 [1] = molecular target: T1, Cannabinoid receptor 2 (Homo sapiens, UniProt P34972); assay: Displacement of [3H]CP55940 from human CB2 receptor expressed in HEK293 EBNA cell membranes after 90 mins by liquid scintillation and luminescence counting method
T1 sequence (P34972 whole entry): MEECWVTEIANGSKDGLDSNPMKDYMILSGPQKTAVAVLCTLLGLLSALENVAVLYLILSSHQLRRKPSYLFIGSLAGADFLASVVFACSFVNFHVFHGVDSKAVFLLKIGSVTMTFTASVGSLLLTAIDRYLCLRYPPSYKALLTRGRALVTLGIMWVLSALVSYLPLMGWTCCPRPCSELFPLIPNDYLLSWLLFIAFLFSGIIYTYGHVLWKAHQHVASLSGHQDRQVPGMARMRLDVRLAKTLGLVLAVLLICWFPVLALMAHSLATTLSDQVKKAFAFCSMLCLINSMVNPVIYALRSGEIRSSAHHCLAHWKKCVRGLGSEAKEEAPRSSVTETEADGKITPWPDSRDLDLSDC

Homo sapiens = species on record: Homo sapiens; assay: Selectivity ratio of Ki for human CB1 receptor to Ki for human CB2 receptor
Cannabinoid receptor 1 [2] = molecular target: T2, Cannabinoid receptor 1 (Homo sapiens, UniProt P21554); assay: Displacement of [3H]CP55940 from human CB1 receptor expressed in HEK293 EBNA cell membranes after 90 mins by liquid scintillation and luminescence counting method
T2 sequence (P21554 whole entry): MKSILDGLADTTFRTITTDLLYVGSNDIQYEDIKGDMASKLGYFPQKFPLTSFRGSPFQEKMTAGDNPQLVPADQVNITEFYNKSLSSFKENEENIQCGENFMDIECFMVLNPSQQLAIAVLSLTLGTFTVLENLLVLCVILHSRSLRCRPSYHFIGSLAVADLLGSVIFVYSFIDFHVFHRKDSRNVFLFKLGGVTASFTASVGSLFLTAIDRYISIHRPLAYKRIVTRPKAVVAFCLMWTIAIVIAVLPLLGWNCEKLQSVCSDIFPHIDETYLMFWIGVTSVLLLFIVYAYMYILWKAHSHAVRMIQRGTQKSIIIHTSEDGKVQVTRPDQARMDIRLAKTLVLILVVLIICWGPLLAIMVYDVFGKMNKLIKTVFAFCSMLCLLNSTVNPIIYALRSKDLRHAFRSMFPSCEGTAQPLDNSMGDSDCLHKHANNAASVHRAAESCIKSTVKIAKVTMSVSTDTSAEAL

Cannabinoid receptor 2 [3] = molecular target: T1, Cannabinoid receptor 2; assay: Displacement of [3H]CP55940 from human CB2 receptor expressed in HEK293 EBNA cell membranes at 4 uM after 90 mins by liquid scintillation and luminescence counting method relative to control
In short: (§1)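 Single-concentration screen (4 µM) on transfected-cell membranes with human CB1R (about 8 µg/well, 0.1 nM [³H]CP,55-940, pH 7.4 Tris/MgCl₂/EDTA/0.5 mg/mL BSA) or CB2R (1.33 µg/well, 0.15 nM radioligand, pH 7.5 Tris/MgCl₂/EGTA/1 mg/mL BSA). Incubated 90 min at 30 °C. Nonspecific binding defined with 10 µM WIN 55,212-2; 100% binding taken without compound. Filtered through PEI-soaked GF/C filters and counted.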

Cannabinoid receptor 1 [4] = molecular target: T2, Cannabinoid receptor 1; assay: Displacement of [3H]CP55940 from human CB1 receptor expressed in HEK293 EBNA cell membranes at 4 uM after 90 mins by liquid scintillation and luminescence counting method relative to control; in short: as §1
Cannabinoid receptor 2 [5] = molecular target: T1, Cannabinoid receptor 2; assay: Inverse agonist activity at human CB2 receptor expressed in HEK293 EBNA cell membranes after 30 mins by [35S]-GTPgammaS binding assay; format: functional
In short: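 Saponin-permeabilized CB2R membranes (5 µg/well) with 0.3 nM [35S]-GTPγS and 10 µM GDP in 20 mM HEPES, 100 mM NaCl, 10 mM MgCl₂, pH 7.4. Compounds at 10⁻¹² to 10⁻⁵ M, 30 min at 30 °C; nonspecific signal with 10 µM GTPγS. Filtered, washed with 10 mM sodium phosphate and counted. IC50 and Emax from curve fitting, mean ± SEM of at least three triplicate experiments.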

SMILES | Ki (Cannabinoid receptor 2 [1]; read-out: Ki) | Ratio Ki (Homo sapiens) | Ki (Cannabinoid receptor 1 [2]; read-out: Ki) | inhibition (Cannabinoid receptor 2 [3]) | inhibition (Cannabinoid receptor 1 [4]) | Emax (Cannabinoid receptor 2 [5]) | IC50 (Cannabinoid receptor 2 [5]) | Ki (Cannabinoid receptor 2 [1]; hek293) | Ki (Cannabinoid receptor 1 [2]; hek293)
Cc1cc(-c2cc(C(=O)NC34CC5CC(CC(C5)C3)C4)c(=O)n(Cc3ccc(F)cc3)n2)ccc1Cl | 0.0034 µM | > 1180 | > 4 µM | > 70% | > 70% |  |  |  | 
Cc1cc(-c2cc(C(=O)N[C@H]3CC[C@H](C)CC3)c(=O)n(Cc3ccc(F)cc3)n2)ccc1Cl | 0.009 µM | > 444 | > 4 µM | > 70% | > 70% |  |  |  | 
C[C@H]1CC[C@H](NC(=O)c2cc(-c3ccccc3)nn(Cc3ccc(F)cc3)c2=O)CC1 | 0.066 µM | 5 | 0.322 µM | > 70% | > 70% |  |  |  | 
C[C@H]1CC[C@@H](NC(=O)c2cc(-c3ccccc3)nn(Cc3ccc(F)cc3)c2=O)CC1 | 0.0057 µM | 20 | 0.115 µM | > 70% | > 70% | -65.7% | 0.0352 µM |  | 
Cc1cc(-c2cc(C(=O)NC3CCCCCC3)c(=O)n(Cc3ccc(F)cc3)n2)ccc1Cl | 0.0049 µM | > 816 | > 4 µM | > 70% | > 70% |  |  |  | 
Cc1ccc(Cn2nc(-c3ccc(Cl)c(C)c3)cc(C(=O)NC3CCCCCC3)c2=O)cc1 |  |  |  |  |  |  |  | Nd(Insoluble) | Nd(Insoluble)
Cc1cc(-c2cc(C(=O)NC3CCCCC3)c(=O)n(Cc3ccc(F)cc3)n2)ccc1Cl | 0.0047 µM | > 851 | > 4 µM | > 70% | > 70% | -60.7% | 0.0253 µM |  | 
Cc1cc(-c2cc(C(=O)NCCN3CCOCC3)c(=O)n(Cc3ccc(F)cc3)n2)ccc1Cl | 0.311 µM | > 12.9 | > 4 µM | > 70% | > 70% |  |  |  | 
Cc1cc(-c2cc(C(=O)N[C@@H]3C(C)(C)[C@@H]4CC[C@@]3(C)C4)c(=O)n(Cc3ccc(F)cc3)n2)ccc1Cl | 0.0026 µM | > 1540 | > 4 µM | > 70% | > 70% | -58.7% | 0.0512 µM |  | 
Cc1cc(-c2cc(C(=O)N[C@H]3CC[C@@H](C)CC3)c(=O)n(Cc3ccc(F)cc3)n2)ccc1Cl | 0.002 µM | > 2000 | > 4 µM | > 70% | > 70% | -43.8% | 0.0207 µM |  | 
O=C(NC1CCCCCC1)c1c2c(nn(Cc3ccc(F)cc3)c1=O)-c1ccccc1C2 | > 4 µM |  | > 4 µM | > 70% | > 70% |  |  |  | 
Cc1ccc(Cn2nc(C(=O)N[C@@H]3C(C)(C)[C@@H]4CC[C@@]3(C)C4)cc2-c2ccc(Cl)c(C)c2)cc1 |  |  |  |  |  | -63.2% |  |  | 
Cc1ccc(Cn2nc(-c3ccc(Cl)c(C)c3)cc(C(=O)NC3CCCCC3)c2=O)cc1 | 0.24 µM | > 16.6 | > 4 µM | > 70% | > 70% |  |  |  | 
Cc1ccc(Cn2nc(-c3ccc(Cl)c(C)c3)cc(C(=O)NC34CC5CC(CC(C5)C3)C4)c2=O)cc1 |  |  |  |  |  |  |  | Nd(Insoluble) | Nd(Insoluble)
O=C(NC12CC3CC(CC(C3)C1)C2)c1cc(-c2ccccc2)nn(Cc2ccc(F)cc2)c1=O |  |  |  |  |  |  |  | Nd(Insoluble) | Nd(Insoluble)
O=C(NC1CCCCCC1)c1cc(-c2ccccc2)nn(Cc2ccc(F)cc2)c1=O | 0.016 µM | 2 | 0.033 µM | > 70% | > 70% |  |  |  | 
O=C(NC1CCCCC1)c1cc(-c2ccccc2)nn(Cc2ccc(F)cc2)c1=O | 0.044 µM | 11 | 0.467 µM | > 70% | > 70% |  |  |  | 
